Results: ChEMBL document CHEMBL5316280, “Development of N-(1-Adamantyl)benzamides as Novel Anti-Inflammatory Multitarget Agents Acting as Dual Modulators of the Cannabinoid CB2 Receptor and Fatty Acid Amide Hydrolase” (J Med Chem, 2023)
Active and inactive are the calls of the source. The calls are words filed in the database; no cut-off is given here.

Experiments:
Cannabinoid receptor 2 [1] = biological target: T1, Cannabinoid receptor 2 (Homo sapiens, UniProt P34972); experiment: Displacement of [3H]CP55940 from recombinant human CB2 receptor expressed in HEK293 cell membrane incubated for 90 mins by beta scintillation counter method; assay type: cell membranes
How it was run: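 HEK293 membranes stably expressing human CB2 (50 µg protein/well) competed with 0.2 nM [3H]-CP55,940 (final) against test compound at 10⁻¹²–10⁻⁵ M in Tris-HCl 50 mM, EGTA 2.5 mM, MgCl₂ 5 mM, 0.1% fatty-acid-free BSA, pH 7.4; 90 min at 30 °C. Nonspecific binding defined with 10 µM GW405833.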

[2] = biological target: T2, Fatty-acid amide hydrolase 1 (Homo sapiens, UniProt O00519); experiment: Inhibition of recombinant human FAAH using AMC-AA as substrate preincubated for 10 mins followed by substrate addition measured after 2 hrs by fluorometric assay
T2 sequence (O00519 whole entry): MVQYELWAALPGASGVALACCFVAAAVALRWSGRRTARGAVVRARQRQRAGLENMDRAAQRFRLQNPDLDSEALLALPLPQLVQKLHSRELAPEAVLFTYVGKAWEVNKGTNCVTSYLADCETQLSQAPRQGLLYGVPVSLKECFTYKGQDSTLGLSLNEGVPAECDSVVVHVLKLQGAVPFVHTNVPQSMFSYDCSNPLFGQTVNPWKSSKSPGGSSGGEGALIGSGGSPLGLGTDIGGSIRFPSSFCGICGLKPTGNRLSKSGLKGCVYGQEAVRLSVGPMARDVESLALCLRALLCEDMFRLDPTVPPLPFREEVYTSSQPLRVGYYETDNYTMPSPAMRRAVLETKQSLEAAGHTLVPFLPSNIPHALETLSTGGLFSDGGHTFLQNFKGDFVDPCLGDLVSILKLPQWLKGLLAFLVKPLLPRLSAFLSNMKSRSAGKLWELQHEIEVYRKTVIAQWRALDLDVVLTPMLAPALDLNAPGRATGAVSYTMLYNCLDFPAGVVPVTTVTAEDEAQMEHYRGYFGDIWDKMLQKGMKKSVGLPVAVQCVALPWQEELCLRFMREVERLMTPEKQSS
How it was run: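 Human recombinant FAAH preincubated with inhibitor at various concentrations in Tris-HCl 125 mM, Na₂EDTA 1 mM, pH 9.0, 10 min at room temperature with shaking. AMC-AA substrate then added (1 µM final); fluorescence read every 30 s for 2 h at 37 °C (ex 340/em 450 nm). Percent inhibition from no-inhibitor controls and no-enzyme blanks; IC50 from at least three independent runs in triplicate.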

[3] = Metal chelating activity assessed as Fe2+-compound complex formation incubated for 15 mins by Ferrozine based assay
How it was run: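 FeSO₄ (25 µM) in water incubated with or without test compound (100 µM, DMSO) for 15 min at room temperature, 300 µL final. Ferrozine then added (1 mM final), shaken 15 min at room temperature. Absorbance of the ferrozine–Fe(II) magenta complex read at 562 nm; chelation seen as reduced complex formation.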

THP-1 [4] = experiment: Antiinflammatory activity in human THP-1 macrophages assessed as decrease in IL-6 level incubated for 24 hrs by ELISA based qRT-PCR analysis; assay type: functional, cell-based
How it was run: (§1)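 THP-1 cells were seeded at 1 x 10⁵ cells/ml for 48 h. For macrophages, cells were differentiated with 0.01 µM PMA for 48 h; monocytes received no PMA. Cells were then given 24 h with or without 10 µg/ml LPS, plus ligands alone or with the CB2R inverse agonist JTE907 (10 µM). Cytokines were measured in 5 µL supernatant (from 1 x 10⁴ cells) by ProQuantum immunoassay, read as pg/ml from kit titration curves; n=3.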

THP-1 [5] = experiment: Antiinflammatory activity in human THP-1 macrophages assessed as increase in IL-10 level incubated for 24 hrs by ELISA based qRT-PCR analysis; assay type: functional, cell-based; how it was run: as §1
THP-1 [6] = experiment: Antiinflammatory activity in LPS-activated human THP-1 monocytes assessed as decrease in IL-6 level incubated for 24 hrs by ELISA based qRT-PCR analysis; assay type: functional, cell-based; how it was run: as §1
Cannabinoid receptor 2 [7] = biological target: Cannabinoid receptor 2 (Mus musculus, UniProt P47936); experiment: Agonist activity at mouse CB2 receptor transfected in CHO-K1 cells assessed as beta2-arrestin recruitment incubated for 90 mins by luminescence based assay; assay type: functional, cell-based
How it was run: (§2)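 PathHunter eXpress kit using mouse CB2 receptor in CHO-K1 cells. Cells were seeded 48 h before the assay in kit medium. Compounds in cell plating reagent were incubated 90 min at 37 °C, 5% CO2. Working detection solution was then added for 60 min at room temperature to read β-arrestin recruitment.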

[8] = biological target: Cannabinoid receptor 2 (Mus musculus) (UniProt P47936); experiment: Agonist activity at mouse CB2 receptor transfected in CHO-K1 cells assessed as beta2-arrestin recruitment incubated for 90 mins by luminescence based assay relative to control; assay type: functional, cell-based; settings: filed as agonist; how it was run: as §2
Cannabinoid receptor 1 = Cannabinoid receptor 1 (Homo sapiens, UniProt P21554); experiment: […] human CB1 receptor in CHO cells incubated for 15 mins by plate reader analysis relative to control; assay type: cell-based
How it was run: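 CHO-CB1 C3 cells (human CB1) were seeded at 8000 cells/well in medium with dialyzed FBS and preincubated 15 min at 37 °C. Compounds or the CP55940 control were added for 15 min at 37 °C, then forskolin 10 µM for 5 min. cAMP was read by HTRF after 1 h at room temperature (λex 320 nm, λem 620-665 nm).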

Cannabinoid receptor 2 [9] = biological target: T1, Cannabinoid receptor 2; experiment: Agonist activity at human CB2 receptor overexpressed in CHO-K1 cells assessed as cAMP level incubated for 30 mins by luminescence based assay; assay type: functional, cell-based
How it was run: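 CHO-K1 cells overexpressing human CB2R were plated at 30 000 cells/well and held overnight at 37 °C, 5% CO2. Test samples were added as dose–response solutions with NKH-477 to stimulate adenylate cyclase, then incubated 30 min at 37 °C. cAMP was detected by luminescence after cell lysis. Values were normalized to NKH-477 alone as 100% response. Three independent experiments were run in triplicate.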

T1 sequence (P34972 whole entry): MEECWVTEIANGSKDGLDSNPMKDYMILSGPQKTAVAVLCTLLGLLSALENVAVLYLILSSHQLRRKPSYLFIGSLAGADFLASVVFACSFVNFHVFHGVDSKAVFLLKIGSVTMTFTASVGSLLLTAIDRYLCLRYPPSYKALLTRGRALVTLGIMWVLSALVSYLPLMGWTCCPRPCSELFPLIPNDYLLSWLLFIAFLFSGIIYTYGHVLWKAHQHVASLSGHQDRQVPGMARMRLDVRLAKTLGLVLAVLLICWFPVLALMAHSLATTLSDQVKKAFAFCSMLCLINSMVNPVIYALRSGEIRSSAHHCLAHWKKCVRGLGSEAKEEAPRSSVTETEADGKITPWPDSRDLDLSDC
Chain of Cannabinoid receptor 2 (Mus musculus) (P47936 whole entry): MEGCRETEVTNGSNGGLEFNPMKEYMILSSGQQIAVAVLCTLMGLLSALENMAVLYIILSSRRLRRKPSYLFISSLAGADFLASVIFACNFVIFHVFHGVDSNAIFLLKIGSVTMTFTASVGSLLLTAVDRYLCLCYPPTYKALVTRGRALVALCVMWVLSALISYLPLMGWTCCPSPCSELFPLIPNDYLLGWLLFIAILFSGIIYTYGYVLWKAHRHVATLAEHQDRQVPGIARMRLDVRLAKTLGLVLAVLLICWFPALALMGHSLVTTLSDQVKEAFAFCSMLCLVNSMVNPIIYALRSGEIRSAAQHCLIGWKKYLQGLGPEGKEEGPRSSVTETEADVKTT
Chain of Cannabinoid receptor 2 (Mus musculus, UniProt P47936) (P47936 whole entry): as above
Chain of Cannabinoid receptor 1 (P21554 whole entry): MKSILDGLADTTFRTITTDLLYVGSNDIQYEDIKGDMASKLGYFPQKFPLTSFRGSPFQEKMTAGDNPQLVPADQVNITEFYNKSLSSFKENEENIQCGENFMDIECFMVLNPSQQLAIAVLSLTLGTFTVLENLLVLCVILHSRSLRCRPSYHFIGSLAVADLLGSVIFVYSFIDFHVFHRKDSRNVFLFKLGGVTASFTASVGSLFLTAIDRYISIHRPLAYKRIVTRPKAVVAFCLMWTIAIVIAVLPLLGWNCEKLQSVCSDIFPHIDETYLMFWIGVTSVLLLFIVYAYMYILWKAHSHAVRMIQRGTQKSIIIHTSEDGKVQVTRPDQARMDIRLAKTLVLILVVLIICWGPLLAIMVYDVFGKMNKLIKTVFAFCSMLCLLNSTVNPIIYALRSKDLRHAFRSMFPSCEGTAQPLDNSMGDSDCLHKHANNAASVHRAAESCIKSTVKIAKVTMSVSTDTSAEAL

Structure (SMILES) | Ki (Cannabinoid receptor 2 [1]) [µM] | IC50 [2] [µM] | Activity [3] | further results
O=C(NC12CC3CC(CC(C3)C1)C2)c1ccc(OCc2ccccc2)cc1 | 3.85 | 19.5 | Active | –
O=C(NC1CCCCC1)c1cn(CCN2CCOCC2)c2cc(Cl)ccc2c1=O | – | – | – | Activity (THP-1 [4]): inactive; Activity (THP-1 [5]): inactive; Activity (THP-1 [6]): inactive
COc1ccccc1C(=O)NC12CC3CC(CC(C3)C1)C2 | 0.387 | 48.5 | Active | –
COc1cc(Br)cc(C(=O)NC23CC4CC(CC(C4)C2)C3)c1OC | 0.139 | 44.6 | Active | –
O=C(NC12CC3CC(CC(C3)C1)C2)c1cccc(O)c1 | – | 25.6 | Active | –
COc1cc(Br)cc(C(=O)NC23CC4CC(CC(C4)C2)C3)c1OCc1ccccc1 | 3.2 | 8.8 | Active | –
O=C(NC12CC3CC(CC(C3)C1)C2)c1ccc(O)cc1 | 1.06 | > 50 | Active | –
COc1cccc(C(=O)NC23CC4CC(CC(C4)C2)C3)c1OC | 0.0876 | > 50 | Active | –
COc1ccc(C(=O)NC23CC4CC(CC(C4)C2)C3)cc1 | 2.45 | > 50 | Active | –
O=C(NC12CC3CC(CC(C3)C1)C2)c1ccccc1O | – | > 50 | Active | –
O=C(NC12CC3CC(CC(C3)C1)C2)c1ccccc1 | – | 23.4 | Active | –
CCCCCCC(C)(C)c1ccc([C@H]2C[C@@H](O)CC[C@@H]2CCCO)c(O)c1 | – | – | – | EC50 (Cannabinoid receptor 2 [7]): 0.0004 µM; Emax [8]: 100%; Emax (Cannabinoid receptor 1): 100%
O=C(NC12CC3CC(CC(C3)C1)C2)c1cccc(OCc2ccccc2)c1 | 0.313 | 24.1 | Active | –
CCCC(C)(C)c1ccc2c(c1)OC(C)(C)[C@@H]1CC=C(C)C[C@@H]21 | – | – | – | EC50 (Cannabinoid receptor 2 [9]): 0.169 µM
COc1ccc(C(=O)NC23CC4CC(CC(C4)C2)C3)cc1OC | 3 | > 50 | Active | –
COc1cc(Br)cc(C(=O)NC23CC4CC(CC(C4)C2)C3)c1O | – | 38.4 | Active | –
COc1cccc(C(=O)NC23CC4CC(CC(C4)C2)C3)c1O | 0.153 | > 50 | Active | –
COc1cccc(C(=O)NC23CC4CC(CC(C4)C2)C3)c1 | 0.51 | 32.3 | Active | –
